≈ marks a conversion by molar mass, not a printed value. Calls of active or inactive are those of the source. The calls are words filed in the database; no cut-off is given here.
Experiments:
[1] = test system: Streptococcus pneumoniae; assay: Antimicrobial activity against Streptococcus pneumoniae RCMB 010010 assessed as diameter of zone inhibition at 100 ug/ml after 24 hrs by agar well diffusion assay; type: functional; settings: for zone of inhibition at 100 µg/mL: RCMB 010010, 24 h, read-out: DIZ
Method in brief: (§1)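 Agar well diffusion on nutrient agar plates seeded with the bacterium, using 1 cm wells. Plates were held at 4°C for 1 h for diffusion, then incubated at 37°C. Inhibition zone diameters were measured at 24 h. Ciprofloxacin was the positive control. Run in triplicate, with the mean zone reported.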

[2] = test system: Aspergillus fumigatus; assay: Antimicrobial activity against Aspergillus fumigatus RCMB 02568 assessed as diameter of zone inhibition at 100 ug/ml after 48 hrs by agar well diffusion assay; type: functional; settings: for zone of inhibition at 100 µg/mL: RCMB 02568, 48 h, read-out: DIZ
Method in brief: (§2)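 Agar well diffusion on malt agar plates seeded with the fungus, using 1 cm wells. Plates were held at 4°C for 1 h for diffusion, then incubated at 28°C. Inhibition zone diameters were measured at 48 h. Amphotericin B was the positive control. Run in triplicate, with the mean zone reported.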

[3] = test system: Mycobacterium tuberculosis; assay: Antimycobacterial activity against Mycobacterium tuberculosis RCMB 010126 clinical isolate after 7 days by MABA; type: functional
Method in brief: (§3)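 Inoculum from fresh LJ culture resuspended in 7H9-S broth with casitone, glycerol and OADC, adjusted to McFarland No. 1 and diluted 1:20. Serial two-fold compound dilutions in 7H9-S; isoniazid reference. Incubated 7 days at 37°C in air, then Alamar blue added and incubated overnight. Percent inhibition = 1 − (test well/growth-control mean) × 100; MIC = lowest concentration preventing blue-to-pink change.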

[4] = test system: Candida albicans; assay: Antimicrobial activity against Candida albicans RCMB 05036 assessed as diameter of zone inhibition at 100 ug/ml after 48 hrs by agar well diffusion assay; type: functional; settings: for zone of inhibition at 100 µg/mL: RCMB 05036, 48 h, read-out: DIZ; method in brief: as §2
[5] = test system: Staphylococcus aureus; assay: Antimicrobial activity against Staphylococcus aureus RCMB 010028 assessed as diameter of zone inhibition at 100 ug/ml after 24 hrs by agar well diffusion assay; type: functional; settings: for zone of inhibition at 100 µg/mL: RCMB 010028, 24 h, read-out: DIZ; method in brief: as §1
[6] = test system: Mycobacterium tuberculosis; assay: Antimycobacterial activity against Mycobacterium tuberculosis RCMB 010126 clinical isolate assessed as inhibition zone after 7 days by MABA; type: functional; method in brief: as §3
[7] = test system: Escherichia coli; assay: Antimicrobial activity against Escherichia coli RCMB 010052 assessed as diameter of zone inhibition at 100 ug/ml after 24 hrs by agar well diffusion assay; type: functional; settings: for zone of inhibition at 100 µg/mL: RCMB 010052, 24 h, read-out: DIZ; method in brief: as §1
[8] = test system: Pseudomonas aeruginosa; settings: RCMB 010043, 100 ug/ml
[9] = test system: Candida albicans; assay: Antimicrobial activity against Candida albicans RCMB 05036 after 48 hrs by serial dilution method; type: functional; settings: RCMB 05036, 48 h
Method in brief: (§4)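 Serial twofold dilution in microtiter plates starting from a 100 mmol stock in DMSO; final concentrations 125 down to 0.12 […]. Incubated at 28°C and read on a microplate reader after 48 h. Amphotericin B was the reference. Run in triplicate, with the average taken. MIC was the lowest concentration inhibiting growth.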

[10] = test system: Aspergillus fumigatus; assay: Antimicrobial activity against Aspergillus fumigatus RCMB 02568 after 48 hrs by serial dilution method; type: functional; settings: RCMB 02568, 48 h; method in brief: as §4
[11] = test system: Staphylococcus aureus; assay: Antimicrobial activity against Staphylococcus aureus RCMB 010028 after 24 hrs by serial dilution method; type: functional; settings: RCMB 010028, 24 h
Method in brief: (§5)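 Serial twofold dilution in microtiter plates starting from a 100 mmol stock in DMSO; final concentrations 125 down to 0.12 […]. Incubated at 37°C and read on a microplate reader after 24 h. Ciprofloxacin was the reference. Run in triplicate, with the average taken. MIC was the lowest concentration inhibiting growth.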

[12] = test system: Pseudomonas aeruginosa; settings: RCMB 010043
[13] = test system: Streptococcus pneumoniae; assay: Antimicrobial activity against Streptococcus pneumoniae RCMB 010010 after 24 hrs by serial dilution method; type: functional; settings: RCMB 010010, 24 h; method in brief: as §5
[14] = test system: Escherichia coli; assay: Antimicrobial activity against Escherichia coli RCMB 010052 after 24 hrs by serial dilution method; type: functional; settings: RCMB 010052, 24 h; method in brief: as §5
[15] = Mycobacterium tuberculosis, RCMB 010126, 168 h

SMILES	diameter of the inhibition zone (DIZ) [1]	diameter of the inhibition zone (DIZ) [2]	MIC [3, 15]	diameter of the inhibition zone (DIZ) [4]	diameter of the inhibition zone (DIZ) [5]	inhibition zone (IZ) [6]	diameter of the inhibition zone (DIZ) [7]	DIZ [8]	zone of inhibition at 100 µg/mL [2]	MIC [9]	zone of inhibition at 100 µg/mL [4]	MIC [10]	zone of inhibition at 100 µg/mL [1]	zone of inhibition at 100 µg/mL [5]	zone of inhibition at 100 µg/mL [7]	MIC [11]	MIC [12]	MIC [13]	MIC [14]	MIC [3]
Cc1nc(-c2cccc(Cl)c2)ccc1C(=O)N/N=C/c1ccc(F)cc1	inactive	inactive	3.12 µg/mL (≈ 8.48 µM)	inactive	inactive	52.34 mm	inactive	inactive												
C[C@@H]1[C@H](O)[C@@H](C)/C=C/C=C/C=C/C=C/C=C/C=C/C=C/[C@H](O[C@@H]2O[C@H](C)[C@@H](O)[C@H](N)[C@@H]2O)C[C@@H]2O[C@](O)(C[C@@H](O)C[C@@H](O)[C@H](O)CC[C@@H](O)C[C@@H](O)CC(=O)O[C@H]1C)C[C@H](O)[C@H]2C(=O)O [AMPHOTERICIN B]									23.7 mm	0.98 µg/mL (≈ 1.06 µM)	25.4 mm	1.95 µg/mL (≈ 2.11 µM)								
O=C(N/N=C/c1ccc(F)cc1)c1c[nH]c2cc(Cl)ccc2c1=O			12.5 µg/mL (≈ 36.3 µM)			36.42 mm		inactive	16.8 mm		14.4 mm		16.9 mm	16.2 mm	12.5 mm					
O=C(N/N=C/c1ccc(Cl)cc1Cl)c1c[nH]c2ccc(Cl)cc2c1=O			99.8 µg/mL (≈ 253 µM)			18.3 mm		inactive	16.9 mm	62.5 µg/mL (≈ 158 µM)	14.1 mm	15.6 µg/mL (≈ 39.6 µM)	17.5 mm	15.7 mm	20.7 mm	15.6 µg/mL (≈ 39.6 µM)	inactive	7.81 µg/mL (≈ 19.8 µM)	1.95 µg/mL (≈ 4.94 µM)	
Cc1ccc(/C=N/NC(=O)c2ccc(-c3ccc(Cl)cc3)nc2C)cc1	inactive	inactive	49.9 µg/mL (≈ 137 µM)	inactive	inactive	26.35 mm	inactive	inactive												
Cc1nc(-c2ccc(Cl)cc2)ccc1C(=O)N/N=C/c1ccc(Cl)cc1	inactive	inactive	12.5 µg/mL (≈ 32.5 µM)	inactive	inactive	36.24 mm	inactive	inactive												
Cc1nc(-c2cccc(Cl)c2)ccc1C(=O)N/N=C/c1ccc(Cl)cc1Cl		inactive	6.24 µg/mL (≈ 14.9 µM)	inactive		41.98 mm	inactive	inactive					19.3 mm	11.4 mm						
Cc1nc(-c2ccc(Cl)cc2)ccc1C(=O)N/N=C/c1ccc(Cl)cc1Cl			12.5 µg/mL (≈ 29.8 µM)			35.38 mm		inactive	19.3 mm	15.6 µg/mL (≈ 37.3 µM)	17.4 mm	3.9 µg/mL (≈ 9.31 µM)	21.3 mm	19.3 mm	21.3 mm	3.9 µg/mL (≈ 9.31 µM)	inactive	1.95 µg/mL (≈ 4.66 µM)	1.95 µg/mL (≈ 4.66 µM)	
COc1ccc(/C=N/NC(=O)c2c[nH]c3cc(Cl)ccc3c2=O)cc1OC						inactive		inactive	20.3 mm	31.2 µg/mL (≈ 81 µM)	16.2 mm	3.9 µg/mL (≈ 10.1 µM)	17.3 mm	20.6 mm	20.3 mm	1.95 µg/mL (≈ 5.05 µM)	inactive	15.6 µg/mL (≈ 40.5 µM)	3.9 µg/mL (≈ 10.1 µM)	inactive
Cc1ccc(/C=N/NC(=O)c2c[nH]c3ccc(Cl)cc3c2=O)cc1					inactive	inactive	inactive	inactive	10.3 mm		12.1 mm		20.4 mm							inactive
COc1cc(/C=N/NC(=O)c2c[nH]c3cc(Cl)ccc3c2=O)cc(OC)c1OC	inactive	inactive	6.24 µg/mL (≈ 15 µM)	inactive	inactive	42.65 mm	inactive	inactive												
Cc1nc(-c2ccc(Cl)cc2)ccc1C(=O)N/N=C/c1ccc(F)cc1	inactive	inactive	6.24 µg/mL (≈ 17 µM)	inactive	inactive	40.31 mm	inactive	inactive												
NNC(=O)c1ccncc1 [ISONIAZID]			0.75 µg/mL (≈ 5.47 µM)			inactive														
CC1(C)S[C@@H]2[C@H](NC(=O)[C@H](N)c3ccccc3)C(=O)N2[C@H]1C(=O)O [AMPICILLIN]													23.8 mm	27.4 mm		0.98 µg/mL (≈ 2.8 µM)		0.98 µg/mL (≈ 2.8 µM)		

Reference: ChEMBL document CHEMBL4130356, “Design, synthesis and 2D QSAR study of novel pyridine and quinolone hydrazone derivatives as potential antimicrobial and antitubercular agents” (Eur J Med Chem, 2017)
